In brackets after ≈: the same amount, converted by molar mass.

Common to all, as to type: functional
The subject of assay [1] is Escherichia coli. The assay can be described thus: Antimicrobial activity against Escherichia coli infected in mouse compound administered subcutaneously at 0.5 hr, 4 hrs and 24 hrs post infection. The settings on record: sc, read-out: PD50. In short, it runs like this:
(§1)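 Male and female mice, 11–13 g. Acute systemic infection by intraperitoneal inoculation of 1–10 times the organism count killing 100% of untreated mice in 4 days; standardized cultures suspended in 5% hog gastric mucin. Treated 0.5 h after infection, again at 4.0 h and at 24 h. PD50 (50% protective dose) calculated by probit method.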

The subject of assay [2] is Pasteurella multocida. The assay can be described thus: Antimicrobial activity against Pasteurella multocida infected in mouse compound administered subcutaneously at 0.5 hr, 4 hrs and 24 hrs post infection. Particulars: sc, read-out: PD50. In short, it runs like this:
(§2)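 Infections in male and female mice (11–13 g), given intraperitoneally at one to ten times the inoculum lethal to all nonmedicated mice within 4 days. Standardized cultures were suspended in brain-heart infusion broth. Doses were given at 0.5, 4.0 and 24 h post-infection. The 50% protective dose was derived by probit analysis.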

The test system of assay [3] is Streptococcus pyogenes. The experiment in a line: Antimicrobial activity against Streptococcus pyogenes measured after overnight incubation by susceptibility test. In short, it runs like this: (§3)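 MIC by agar dilution: about 10^4 organisms applied with a replicating device onto brain-heart infusion agar holding twofold dilutions of drug; plates incubated overnight at 37 °C under anaerobic conditions (Gas Pak environment); MIC read as lowest inhibiting concentration.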

Assay [4] has as its system Salmonella enterica. The assay can be described thus: Antimicrobial activity against Salmonella choleraesuis measured after overnight incubation by susceptibility test. In short, it runs like this: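 MIC by agar dilution: about 10^4 organisms applied with a replicating device onto brain-heart infusion agar containing twofold dilutions of the quinoxaline 1,4-dioxide; incubated overnight at 37 °C under anaerobic conditions (Gas Pak).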

In assay [5] the test system is Salmonella enterica. The experiment in a line: Antimicrobial activity against Salmonella choleraesuis infected in mouse compound administered orally at 0.5 hr, 4 hrs and 24 hrs post infection. The settings on record: po, read-out: PD50. The gist of the method: as §1
The test system of assay [6] is Pasteurella multocida. The experiment in a line: Antimicrobial activity against Pasteurella multocida measured after overnight incubation by susceptibility test. The gist of the method: as §3
Assay [7] relates to Pasteurella multocida. The experiment in a line: Antimicrobial activity against Pasteurella multocida infected in mouse compound administered orally at 0.5 hr, 4 hrs and 24 hrs post infection. Particulars: po, read-out: PD50. The gist of the method:
as §2

The subject of assay [8] is Streptococcus pyogenes. The assay can be described thus: Antimicrobial activity against Streptococcus pyogenes infected in mouse compound administered subcutaneously at 0.5 hr, 4 hrs and 24 hrs post infection. Particulars: sc, read-out: PD50. The gist of the method: as §2
In assay [9] the test system is Escherichia coli. The experiment in a line: Antimicrobial activity against Escherichia coli infected in mouse compound administered orally at 0.5 hr, 4 hrs and 24 hrs post infection. The settings on record: po, read-out: PD50. The gist of the method: as §1
Assay [10] relates to Streptococcus pyogenes. The experiment in a line: Antimicrobial activity against Streptococcus pyogenes infected in mouse compound administered orally at 0.5 hr, 4 hrs and 24 hrs post infection. Particulars: po, read-out: PD50. In short, it runs like this:
as §2

The subject of assay [11] is Escherichia coli. The experiment in a line: Antimicrobial activity against Escherichia coli measured after overnight incubation by susceptibility test. In short, it runs like this: as §3
Assay [12] has as its system Salmonella enterica. The experiment in a line: Antimicrobial activity against Salmonella choleraesuis infected in mouse compound administered subcutaneously at 0.5 hr, 4 hrs and 24 hrs post infection. The settings on record: sc, read-out: PD50. In short, it runs like this: as §1
Assay [13] deals with Salmonella enterica. The experiment in a line: Ratio of PD50 for Salmonella choleraesuis infected in po dosed mouse to PD50 for Salmonella choleraesuis infected in sc dosed mouse.
Assay [14] relates to Streptococcus pyogenes. The experiment in a line: Ratio of PD50 for Streptococcus pyogenes infected in po dosed mouse to PD50 for Streptococcus pyogenes infected in sc dosed mouse.
Assay [15] relates to Pasteurella multocida. The experiment in a line: Ratio of PD50 for Pasteurella multocida infected in po dosed mouse to PD50 for Pasteurella multocida infected in sc dosed mouse.
In assay [16] the test system is Escherichia coli. The assay can be described thus: Ratio of PD50 for Escherichia coli infected in po dosed mouse to PD50 for Escherichia coli infected in sc dosed mouse.

By MIC is commonly meant the lowest concentration found to suppress growth. A high value points to a need for much substance. As to `CC(=O)c1ccc2c(c1)[n+]([O-])c(C)c(C(N)=O)[n+]2[O-]`, the ED50 in the assay with Escherichia coli [1] worked out at 10.9 mg/kg; in the assay with Pasteurella multocida [2] it was 11.7 mg/kg; in the assay with Salmonella enterica [5], 9.9 mg/kg; in the assay on Pasteurella multocida [7], 13.6 mg/kg; in the assay with Streptococcus pyogenes [8], 54 mg/kg; in the assay on Escherichia coli [9], 12.6 mg/kg. Also, the figures for the ED50 in the assay with Streptococcus pyogenes [10] and with Salmonella enterica [12] were 70 mg/kg and 7.6 mg/kg, respectively. Further, the MIC in the assay on Streptococcus pyogenes [3] turned out to be 0.19 µg/mL (≈ 0.727 µM); against Salmonella enterica [4], 0.39 µg/mL (≈ 1.49 µM); in the assay on Pasteurella multocida [6], 0.39 µg/mL (≈ 1.49 µM); in the assay with Escherichia coli [11] it was 0.39 µg/mL (≈ 1.49 µM).
With `CC(=O)c1ccc2c(c1)[n+]([O-])c(C(N)=O)c(C)[n+]2[O-]`, the ED50 in the assay with Escherichia coli [1] amounted to 5.6 mg/kg; in the assay on Pasteurella multocida [2], 7.7 mg/kg; with Salmonella enterica [5], 9.1 mg/kg; in the assay with Pasteurella multocida [7], 12.7 mg/kg; with Streptococcus pyogenes [8], 9.2 mg/kg; with Escherichia coli [9], 13 mg/kg. The ED50 with Streptococcus pyogenes [10] came out at 15 mg/kg; with Salmonella enterica [12], 4.5 mg/kg. Also, the MIC came out at 0.39 µg/mL (≈ 1.49 µM) in the assay on Streptococcus pyogenes [3], 0.19 µg/mL (≈ 0.727 µM) against Salmonella enterica [4], 0.19 µg/mL (≈ 0.727 µM) against Pasteurella multocida [6] and 0.39 µg/mL (≈ 1.49 µM) in the assay on Escherichia coli [11]. The Ratio in the assay on Salmonella enterica [13], with Streptococcus pyogenes [14], in the assay on Pasteurella multocida [15] and with Escherichia coli [16] was 2 in each case.

The values are drawn from ChEMBL document CHEMBL3244183, “Synthesis and antibacterial activity of isomeric 6- and 7-acetyl-3-methyl-2- quinoxalinecarbozamide 1,4-dioxides” (1978).
